Assay [1] can be described thus: Selectivity ratio of EC50 for mouse GAL4-fused PPARalpha expressed in human HepG2 cells to EC50 for human GAL4-fused PPARalpha LBD expressed in human HepG2 cells. Type of assay: cell-based.
In assay [2] the target is T1, Peroxisome proliferator-activated receptor gamma (Homo sapiens) (UniProt P37231).
T1 sequence (whole entry): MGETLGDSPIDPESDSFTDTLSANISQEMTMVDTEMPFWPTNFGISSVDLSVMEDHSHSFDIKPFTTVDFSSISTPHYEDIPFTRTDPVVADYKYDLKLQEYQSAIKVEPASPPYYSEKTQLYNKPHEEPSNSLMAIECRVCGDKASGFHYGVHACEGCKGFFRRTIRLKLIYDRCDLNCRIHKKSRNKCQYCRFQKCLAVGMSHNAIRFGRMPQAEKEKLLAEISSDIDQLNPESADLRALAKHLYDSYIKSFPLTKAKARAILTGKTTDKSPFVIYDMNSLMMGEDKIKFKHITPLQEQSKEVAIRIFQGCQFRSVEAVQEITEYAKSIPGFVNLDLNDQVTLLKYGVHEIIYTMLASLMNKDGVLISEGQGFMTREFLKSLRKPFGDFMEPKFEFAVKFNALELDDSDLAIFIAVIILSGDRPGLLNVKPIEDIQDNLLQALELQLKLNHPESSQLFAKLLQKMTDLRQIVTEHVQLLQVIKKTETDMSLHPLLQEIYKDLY
Nature of the assay: Transactivation of human GAL4-fused PPARgamma expressed in human HepG2 cells at 30 uM after 24 hrs by renilla luciferase reporter gene assay. It counts as cell-based. The essentials:
(§1)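 HepG2 cells carried GAL4-fused human PPARγ or PPARδ, or mouse or rat PPARα, plus the 4xUAS-tk-luc reporter. Cells treated across a concentration range for 24 h. Luciferase normalized to Renilla activity and expressed as fold induction over vehicle, set as 1.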
(In general: Reporter assays use an easily measured gene product as a stand-in for the process of interest.)

The test system of assay [3] is Rattus norvegicus. Nature of the assay: […] activity in fructose-challenged Sprague-Dawley rat assessed as increase in liver ACOX1 mRNA expression at 10 mg/kg, po administered once daily via gavage for 2 weeks measured after 5 hrs fasting by SYBR green dye-based RT-PCR analysis. Type of assay: functional, organism-based. The essentials:
(§2)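 Male rats were given 25% fructose in drinking water for 3 weeks. They then received 10 mg/kg/day orally in 0.5% methylcellulose (vehicle control) for 2 more weeks while fructose continued. Liver mRNA was measured by real-time RT-PCR, normalized to β2-microglobulin and set as 1 in the vehicle group. Values are means ± S.D.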

In assay [4] the test system is Rattus norvegicus. As to the kind of experiment: […] activity in fructose-challenged Sprague-Dawley rat assessed as reduction in serum triglyceride level at 10 mg/kg, po administered once daily via gavage for 2 weeks measured after 5 hrs fasting. Type of assay: functional, organism-based. The essentials: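 Male rats had 25% fructose in drinking water for 3 weeks, then oral dosing at 10 mg/kg/day for 2 weeks with fructose continued. The vehicle group got 0.5% methylcellulose. Serum triglyceride was measured after the 2-week treatment.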

For assay [5], the system named is Rattus norvegicus. Nature of the assay: […] activity in fructose-challenged Sprague-Dawley rat assessed as increase in liver SLC25A20 mRNA expression at 10 mg/kg, po administered once daily via gavage for 2 weeks measured after 5 hrs fasting by SYBR green dye-based RT-PCR analysis. It counts as functional, organism-based. The essentials:
as §2

Assay [6] addresses T2, Peroxisome proliferator-activated receptor alpha (Homo sapiens) (UniProt Q07869).
T2 sequence (whole entry): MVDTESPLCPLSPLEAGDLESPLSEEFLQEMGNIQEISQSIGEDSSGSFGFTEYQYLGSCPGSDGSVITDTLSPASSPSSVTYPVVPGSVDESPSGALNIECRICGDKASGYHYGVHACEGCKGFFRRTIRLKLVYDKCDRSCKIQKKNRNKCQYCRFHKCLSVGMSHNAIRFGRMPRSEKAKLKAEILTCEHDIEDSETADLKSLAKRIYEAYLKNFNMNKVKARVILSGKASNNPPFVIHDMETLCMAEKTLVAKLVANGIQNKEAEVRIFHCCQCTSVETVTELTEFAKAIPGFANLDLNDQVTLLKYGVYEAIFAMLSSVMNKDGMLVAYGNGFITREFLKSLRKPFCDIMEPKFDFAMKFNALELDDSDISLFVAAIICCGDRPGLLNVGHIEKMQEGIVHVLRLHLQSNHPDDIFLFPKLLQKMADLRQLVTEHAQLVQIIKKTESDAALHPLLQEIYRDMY
As to the kind of experiment: Transactivation of human GAL4-fused PPARalpha LBD expressed in human HepG2 cells at 1 uM after 24 hrs by dual renilla-luciferase reporter gene assay relative to fenofibrate. It counts as cell-based. The essentials: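 HepG2 cells cotransfected with 4xUAS-tk-luc and pBIND-hPPARα. Cells treated 24 h with compound at 1 μM final; fenofibrate 10 μM served as reference and 0.1% DMSO as vehicle. Read-out by reporter gene luciferase assay.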

Assay [7] concerns Rattus norvegicus. As to the kind of experiment: […] activity in fructose-challenged Sprague-Dawley rat assessed as increase in liver ACADM mRNA expression at 10 mg/kg, po administered once daily via gavage for 2 weeks measured after 5 hrs fasting by SYBR green dye-based RT-PCR analysis. It counts as functional, organism-based. The essentials:
as §2

In assay [8] the target is T2, Peroxisome proliferator-activated receptor alpha (Homo sapiens). Nature of the assay: Transactivation of human PPARalpha LBD expressed in human HepG2 cells at 10 uM after 24 hrs in presence of PPARalpha antagonist by dual renilla-luciferase reporter gene assay. It counts as cell-based. The essentials: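 Transfected HepG2 cells (4xUAS-tk-luc plus pBIND-hPPARα) were pretreated 1 h with graded GW6471 before agonist was added at 10 μM final. Reporter luciferase was read after treatment. Percent inhibition was calculated relative to activity without GW6471, taken as 100%.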

Assay [9] has as its target Peroxisome proliferator-activated receptor alpha (Homo sapiens) (UniProt Q07869). Nature of the assay: Displacement of fluormone pan-PPAR green from GST-tagged human PPARalpha ligand binding domain after 3 hrs by TR-FRET assay.
Assay [10] can be described thus: Selectivity ratio of EC50 for rat GAL4-fused PPARalpha expressed in human HepG2 cells to EC50 for human GAL4-fused PPARalpha LBD expressed in human HepG2 cells. Type of assay: cell-based.
The target in assay [11] is T2, Peroxisome proliferator-activated receptor alpha (Homo sapiens). As to the kind of experiment: Transactivation of human PPARalpha in human FLC4 cells assessed as upregulation of PDK4 mRNA expression after 48 hrs by SYBR green dye-based RT-PCR analysis. It counts as cell-based. The essentials: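 FLC4 cells treated for 48 h with various concentrations. PDK4 mRNA measured by real-time RT-PCR, normalized to β2-microglobulin and set as 1 in vehicle. Values are means ± S.D.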

Assay [12] has as its system Rattus norvegicus. As to the kind of experiment: […] activity in fructose-challenged Sprague-Dawley rat assessed as increase in liver CPT1A mRNA expression at 10 mg/kg, po administered once daily via gavage for 2 weeks measured after 5 hrs fasting by SYBR green dye-based RT-PCR analysis. Type of assay: functional, organism-based. The essentials: as §2

Assay [13] has as its target T3, Peroxisome proliferator-activated receptor delta (Homo sapiens) (UniProt Q03181).
T3 sequence (whole entry): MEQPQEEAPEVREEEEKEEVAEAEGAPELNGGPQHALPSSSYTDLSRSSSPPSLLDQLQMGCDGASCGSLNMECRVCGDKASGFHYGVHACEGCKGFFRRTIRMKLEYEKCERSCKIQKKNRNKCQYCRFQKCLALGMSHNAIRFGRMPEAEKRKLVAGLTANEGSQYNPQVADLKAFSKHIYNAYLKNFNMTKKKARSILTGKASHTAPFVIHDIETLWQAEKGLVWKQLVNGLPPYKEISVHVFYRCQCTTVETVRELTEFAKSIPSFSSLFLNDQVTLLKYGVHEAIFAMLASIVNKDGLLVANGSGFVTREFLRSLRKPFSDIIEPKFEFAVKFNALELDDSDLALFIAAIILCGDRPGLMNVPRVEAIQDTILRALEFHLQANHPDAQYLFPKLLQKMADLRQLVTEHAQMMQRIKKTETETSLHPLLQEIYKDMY
Nature of the assay: Transactivation of human GAL4-fused PPARdelta expressed in human HepG2 cells after 24 hrs by dual renilla-luciferase reporter gene assay. It counts as cell-based. The essentials:
as §1

Each structure is given as a SMILES string. The source made the active and inactive calls. The rule behind the calls is not given here.

With `Cc1cc(C(=O)O)c2c(C(C)C)nn(-c3ccc(Cl)cc3)c2n1`, the Ratio EC50 in assay [1] and in [10] was 20 in each case. Besides, the outcome (in assay [2]; with Rattus norvegicus [3]; with Rattus norvegicus [4]; in the assay with Rattus norvegicus [5]; in the assay on Rattus norvegicus [7]; in the assay on Rattus norvegicus [12]) was Active. The activation relative to fenofibrate in assay [6] turned out to be 187. In addition, the outcome in assay [8] and in [13] was inactive. Further, the inhibition entry in [9] is “Dose-dependent effect”. The Activity result in [11] was “Dose-dependent effect”.

Source of the values: ChEMBL document CHEMBL4385646, “Structural development of 1H-pyrazolo-[3,4-b]pyridine-4-carboxylic acid derivatives as human peroxisome proliferator-activated receptor alpha (PPARα)-selective agonists” (Bioorg Med Chem Lett, 2019).
